Source: ChEMBL document CHEMBL1131334, “Anti-HIV agents that selectively target retroviral nucleocapsid protein zinc fingers without affecting cellular zinc finger proteins” (J Med Chem, 1998)

Tests used:
CEM-SS [1] = test: (§1) CC50 reflects the drug concentration that elicits 50% cell death of CEM-SS cells and HIV-1RF was measured using XTT assay.; type: functional; conditions: Homo sapiens
Method in brief: (§2)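 CEM-SS cells infected with HIV-1RF. EC50 is the concentration giving 50% cytoprotection. CC50 is the concentration eliciting 50% cell death.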

[2] = Therapeutic index ([…]) was evaluated; conditions: read-out: TI50
CEM-SS [3] = test: (§3) Compound concentration that provides 50% cytoprotection on CEM-SS cells and HIV-1RF was measured using XTT assay.; type: functional, cell-based; conditions: Homo sapiens; method in brief: as §2
[4] = test system: Human immunodeficiency virus 1; test: as §1; type: functional; conditions: Human immunodeficiency virus 1, CEM-SS; method in brief: as §2
[5] = test system: Human immunodeficiency virus 1; test: Compound concentration that provides 50% cytoprotection on PBMC cultures and HIV-1RF was measured using XTT assay.; type: functional, organism-based
[6] = test system: Human immunodeficiency virus 1; test: CC50 reflects the drug concentration that elicits 50% cell death of PBMC cultures and HIV-1RF was measured using XTT assay.; type: functional
[7] = test system: Human immunodeficiency virus 1; test: as §3; type: functional, organism-based; conditions: Human immunodeficiency virus 1, CEM-SS; method in brief: as §2

Row | SMILES | CC50 (CEM-SS [1]) [µM] | selectivity ratio [2] | EC50 (CEM-SS [3]) [µM] | CC50 [4] [µM] | EC50 [5] [nM] | CC50 [6] [µM] | EC50 [7] [µM]
1 | O=S1(=O)C[C@H](O)[C@H](O)CS1 | 184 | 27.9 | 6.6 |  |  |  | 
2 | NC(=O)c1cccc(N=O)c1 |  |  |  | 10.6 | 1560 | 50 | 
3 | NS(=O)(=O)c1ccc(NC(=O)c2ccccc2SSc2ccccc2C(=O)Nc2ccc(S(N)(=O)=O)cc2)cc1 |  | > 87 |  | > 200 |  |  | 2.3
4 | NC(=O)/N=N/C(N)=O [E927A] |  | > 5.3 |  | > 200 |  |  | 38
